Common to all, as to format: functional
One assay concerns SR. The assay is described as follows: Cytotoxicity against human SR cells after 48 hrs by SRB assay. In short, it runs like this: (§1)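 NCI 60-panel five-dose screen. Cells in RPMI 1640 with 5% FBS and 2 mM glutamine, plated at 5000–40,000 cells/well and preincubated 24 h at 37 °C under 5% CO2. Five 10-fold or half-log dilutions were added from a DMSO stock for 48 h. Cells were TCA-fixed (SR settled cells: 16% final), SRB-stained and read at 515 nm. GI50 was taken where (Ti−Tz)/(C−Tz)×100 = 50.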
On the technique in general: In SRB staining, fixed cells bind dye roughly in proportion to their protein.

A further assay has as its system UACC-257. As to the kind of experiment: Cytotoxicity against human UACC257 cells after 48 hrs by SRB assay. Conditions: UACC-257, 48 h. In short, it runs like this:
as §1

For another assay, the system named is K562. The assay is described as follows: Cytotoxicity against human K562 cells after 48 hrs by SRB assay. The note with it: K562, 48 h. In a few lines:
(§2)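 NCI 60-cell five-dose screen. Cells grown in RPMI 1640 with 5% FBS and 2 mM glutamine, plated at 5000–40,000 cells/well, and preincubated 24 h at 37 °C in 5% CO2. Time-zero plates fixed with TCA. Five serial dilutions of DMSO stock added, then 48 h exposure. TCA fixation, 0.4% SRB staining, absorbance read at 515 nm. GI50 from [(Ti−Tz)/(C−Tz)]×100 = 50.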

Another assay has as its system IGROV-1. As to the kind of experiment: Cytotoxicity against human IGROV1 cells after 48 hrs by SRB assay. The note with it: IGROV-1, 48 h. In a few lines: as §2
The mark [1] stands for this setting: read-out: pLC50 (the source's name) (converted).

The structures appear in SMILES notation.

Usually GI50 stands for the concentration giving 50% growth inhibition. A low value points to greater sensitivity of the cells. In the case of `CSC1=Nc2c(c(C)c(-c3ccccc3)n2CCCCl)C2=NC(=O)CN12`, the GI50 with SR was 3.47 µM; with UACC-257 it was 12.6 µM; with K562 it was 5.75 µM; in the assay on IGROV-1, 3.55 µM. For the same compound, the CC50 with SR (setting [1]) was more than 100 µM; with UACC-257 (setting [1]), 64.6 µM; in the assay with K562 (setting [1]), more than 100 µM; in the assay with IGROV-1 (setting [1]), 95.5 µM. Moreover, the TGI with SR (read-out: pTGI) was more than 100 µM; with UACC-257 (read-out: pTGI (converted)), 28.2 µM; with K562 (read-out: pTGI) it was more than 100 µM; with IGROV-1 (read-out: pTGI (converted)) it was 21.4 µM.

(Values after ChEMBL document CHEMBL2062453, “Lead optimization through VLAK protocol: new annelated pyrrolo-pyrimidine derivatives as antitumor agents” (2012).)
